Assay outcomes: PubChem BioAssay, several laboratories
Mcl1 Bid PPI: Mcl-1/Bid binding inhibitors, primary screen, biochemical, TR-FRET, 1536-well | TR-FRET Mcl-1/Bid-Dy647 peptide binding | AID 1021, 2008 | Induced myeloid leukemia cell differentiation protein Mcl-1 (Homo sapiens), Q07820 | hit rate 0.97% among 220,000 | inhibition, % at 21.7 µM;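 active means compounds that cut the binding signal by more than half at the single screening dose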;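 further: His-tagged Mcl-1 with europium anti-His antibody binding Bid BH3 peptide; 0% = Mcl-1 plus peptide wells and 100% = peptide-only wells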
Mcl-1 Bim block: inhibitors of Bim peptide binding to Mcl-1, primary screen, biochemical, bead-based flow cytometry, multiplex; Bim peptide-Mcl-1 binding; hit rate 0.1% among 190,000; inhibition, % at 10 µM; Induced myeloid leukemia cell differentiation protein Mcl-1 (Homo sapiens), Q07820; in the data active means inhibition above about 40%;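 further: 0% = no compound tracer wells and 100% = peptide blocker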
MCL1 BIM primary: inhibitors of MCL1 binding to BIM-BH3, primary screen, biochemical, fluorescence polarization; Induced myeloid leukemia cell differentiation protein Mcl-1 (Homo sapiens), Q07820; GST-MCL1 / FITC-Bim-BH3 fluorescence polarization; inhibition, % at 10.9 µM; hit rate 0.68% among 320,000; AID 2057, 2009;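 active means inhibition above the mean inhibition of all tested compounds plus 3 SD, set per campaign, cut at about 40% in these data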;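 further: 0% = DMSO wells and 100% = unlabeled Bim-BH3 peptide control; higher means more loss of mP so more displacement of Bim peptide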
EBV gp42 inh: Epstein-Barr virus gp42 inhibitors, primary screen, biochemical, uHTS, fluorescence polarization; Glycoprotein 42 (Epstein-Barr virus (strain AG876)), Q1HVG2; Fluorescence polarization binding assay, mP read-out; inhibition, % (tested at 21.74 µM); hit rate 0.42% among 220,000; AID 1085, 2008; in the data active means inhibition above about 50%
Target sequence (Q1HVG2 whole entry, looked up): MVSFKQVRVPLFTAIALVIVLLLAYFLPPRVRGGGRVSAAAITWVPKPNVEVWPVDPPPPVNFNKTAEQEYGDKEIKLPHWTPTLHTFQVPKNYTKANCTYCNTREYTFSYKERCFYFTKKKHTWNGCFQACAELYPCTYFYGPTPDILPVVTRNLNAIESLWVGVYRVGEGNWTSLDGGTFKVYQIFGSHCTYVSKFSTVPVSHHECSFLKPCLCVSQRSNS
Mcl1-Noxa inh: Mcl-1/Noxa binding inhibitors, primary screen, biochemical, TR-FRET, 1536-well; AID 1022, 2008; TR-FRET Mcl-1/Noxa peptide binding, 2 h; hit rate 1.5% among 220,000; Induced myeloid leukemia cell differentiation protein Mcl-1 (Homo sapiens), Q07820; inhibition, % at 21.7 µM;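 active means compounds that cut the protein-peptide binding signal by more than 50% relative to plate controls in a single-dose test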;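 further: His-tagged Mcl-1 with rhodamine Noxa BH3 peptide and terbium anti-His antibody; 0% = Mcl-1 plus Noxa peptide wells and 100% = peptide-only wells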
RBBP9 inhibitor: human RBBP9 inhibitors, primary screen, biochemical, fluorescence polarization, FP-Rh probe, HTS; Serine hydrolase RBBP9 (Homo sapiens), O75884; recombinant RBBP9; inhibition, % at 7.94 µM; hit rate 0.2% among 220,000;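 active means inhibition above the campaign mean of all tested compounds plus 3 SD, cut at about 14% in these data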;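 further: plate controls were DMSO wells with RBBP9 for no effect and wells lacking RBBP9 protein for full effect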
Target sequence (O75884 whole entry, looked up): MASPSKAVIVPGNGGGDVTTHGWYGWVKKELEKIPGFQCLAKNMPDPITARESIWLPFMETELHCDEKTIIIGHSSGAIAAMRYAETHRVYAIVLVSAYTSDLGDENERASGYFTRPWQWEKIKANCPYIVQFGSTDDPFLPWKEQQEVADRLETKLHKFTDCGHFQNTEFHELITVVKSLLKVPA
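Test system – recombinant human RBBP9 · Input – RBBP9 2.5 µM in dispensing solution, pre-mixing · Medium – Tris buffer pH 8.0, NaCl, Pluronic · Schedule – preincubation 30 min plus labeling 45 min at 25 °C · Measured by – fluorescence polarization · Measure – % inhibition · Controls – DMSO and no-protein wells · Replicates – one well per compound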
The depositor's hits bear a star; . = not tested or not shown. A selection: hits, their analogues and other compounds. The true share with any hit is near 2.2%.

SMILES | Mcl1 Bid PPI | Mcl-1 Bim block | MCL1 BIM primary | EBV gp42 inh | Mcl1-Noxa inh | RBBP9 inhibitor
c1ccc(Cn2nnc3c(NCc4ccc5c(c4)OCO5)nc(C4CC4)nc32)cc1 | 52* | 3 | 6 | -2 | -26 | -5
COc1cc(OC)c(OC)cc1CNC(=O)CCN1C(=O)c2cccc([N+](=O)[O-])c2C1=O | . | . | 4 | . | . | .
NS(=O)(=O)c1ccc(CCNC(=O)C(=O)c2c[nH]c3ccccc23)cc1 | 99* | -4 | 14 | -6 | 7 | -11
COc1ccc(CCNC(=S)NC(=O)c2cc(OC)c(OC)c(OC)c2)cc1OC | -7 | . | 2 | -8 | 21 | -8
Cc1ccc(N=C2NC(=O)/C(=C/C=C/c3ccco3)S2)cc1 | -47 | 3 | 16 | -16 | 82* | 10
CCCC1C2CN(C(C)C)CC=C2C(C#N)=C(N)C1(C#N)C#N (configuration not stated) | -23 | -1 | 180* | 69* | 12 | 9
CCCC(=O)Nc1ccc2nc(SCC(=O)N3CCCC3)sc2c1 | -21 | 0 | 7 | 3 | 9 | -6
CCOc1ccc(N)c(SSc2cc(OCC)ccc2N)c1 | . | . | 15 | . | . | .
CCc1nnc(SCC(=O)N2CCc3ccccc32)n1CC | . | . | 2 | . | . | .
Cn1c(=O)n(C)c2cc3[nH]cnc3cc21 | . | . | 6 | . | . | .
Cc1ccc(NC(=S)Nc2cccc(-c3n[nH]c(=S)o3)c2)cc1 | -18 | . | 0 | -10 | 59* | -4
COc1ccc(N2CCN(C(=O)c3ccc4c(c3)OCO4)CC2)cc1 | 86* | -2 | 0 | -10 | -6 | 5
Cc1n[nH]c(=S)n(NC(=O)/C=C/C(=O)Nn2c(=S)[nH]nc(C)c2=O)c1=O | -43 | -3 | . | -5 | 87* | 2
O=C(Nc1cccc(C(F)(F)F)c1)c1cc2ncc(Br)cn2n1 | -22 | 1 | 1 | 18 | 22 | 0
C=CCc1c(C)[nH]c2c(OC)cccc2c1=S | 26 | -1 | 8 | 2 | 60* | -13
O=C(N/N=C/C(Cl)=C/c1ccc([N+](=O)[O-])cc1)C(=O)Nc1ccccc1C(=O)O | -1 | . | 7 | 0 | 56* | -4
CCOc1cc(C2CC(=O)N3CN(C4CCCCC4)CSC3=C2C#N)ccc1O (configuration not stated) | -40 | -4 | 5 | -9 | 57* | 9
Cc1cc(=O)oc(C)c1C(=O)NNC(=O)C1(C)CC1Br (configuration not stated) | -26 | . | -5 | 4 | -2 | -10
COc1cccc(-c2nn(C)c3sc(C(=O)NCc4ccc5c(c4)OCO5)cc23)c1 | -9 | 0 | 4 | 9 | -16 | -42
CC(C)c1ccc(/C=C/C(=O)n2nnc3ccccc32)cc1 | 0 | -2 | 5 | 85* | -20 | -6
CCOc1ccc(NC(=S)NN2C(C)CCCC2C)cc1 (configuration not stated) | 57* | -8 | 32 | 3 | 25 | -3
CCOC(=O)CN(C(=O)CNC(=O)c1ccco1)C(C(=O)NC1CCCC1)c1ccccc1OCC (configuration not stated) | -13 | -1 | 4 | -17 | 8 | -6
N#CC(C(=O)Nc1cccc(Cl)c1)=C1Nc2ccccc2N1 | -20 | 0 | 6 | -4 | 27 | -8
CCOC(=O)NNc1ccc2nonc2c1[N+](=O)[O-] | -10 | . | 25 | -2 | 97* | 1
CC1=NNC(=O)C1C(c1cccc(O)c1)C(C#N)C#N (configuration not stated) | -13 | . | 2 | 2 | -15 | 11
SMILES | Mcl1 Bid PPI | Mcl-1 Bim block | MCL1 BIM primary | EBV gp42 inh | Mcl1-Noxa inh | RBBP9 inhibitor
O=C(N/N=C/c1cccc(O)c1)c1ccc(NC(=O)c2cccc([N+](=O)[O-])c2)cc1 | -3 | 0 | -7 | -1 | 60* | -18
CCS(=O)(=O)N1CCN(C(C)CCc2ccccc2)CC1 (configuration not stated) | 77* | 1 | 4 | 6 | 91* | -6
O=C(CSc1nnc(COc2ccccc2Cl)o1)NC(=O)NCc1ccco1 | -40 | . | 25 | 31 | 81* | -10
CCOC(=O)CSC(=S)NC(=O)c1ccc(OC)cc1 | -95 | -7 | 15 | 18 | 56* | -9
CCCOc1cccc(C2C(C(=O)c3ccco3)=C(O)C(=O)N2CCCn2ccnc2)c1 (configuration not stated) | . | . | 6 | . | . | .
S=C(Nc1ccc2nc(-c3ccccn3)c(-c3ccccn3)nc2c1)N1CCCCCC1 | -62 | 3 | 41* | 7 | -3 | -4
CCN1C(=O)/C(=C2\SC(=S)N(NC(=O)c3ccccc3O)C2=O)c2ccccc21 | -69 | . | 31 | 13 | 65* | 5
Cc1ccc(NC(=O)CSc2ccc(Br)cc2)cc1S(=O)(=O)N1CCOCC1 | . | . | 1 | . | . | .
COC(=O)c1ccc(-c2nc3cc(Cl)c(N)cc3s2)cc1 | 91* | 0 | 1 | -4 | 0 | 7
CCN(CC)c1ccc(NC(=O)Cn2ncc3c(C)n(Cc4ccccc4F)c(C)c3c2=O)c(C)c1 | 65* | 3 | -13 | 11 | 64* | 0
COc1ccc(N2CCN(C(=O)c3ccc(CSc4ccccc4)cc3)CC2)cc1 | -17 | -2 | -1 | -15 | 96* | -3
CC(C(=O)O)n1nc2ccccc2n1 (configuration not stated) | 71* | -2 | 1 | 12 | 26 | -9
CCC1=NN(C(=O)c2cccc([N+](=O)[O-])c2)C(O)(c2ccc(C)cc2)C1 (configuration not stated) | . | . | 3 | . | . | .
O=C(CCc1ccccc1)NNC(=S)NC(=O)c1ccc(Cl)cc1 | -129 | -1 | 11 | 7 | -66 | -2
COc1ccc(OCC(=O)Nc2ccc(N3CCCCC3)cc2)cc1 | -45 | 0 | 16 | 7 | 20 | 1
COc1cc(O)cc2cc3c(c(O)c12)C(=O)CC(C)(O)O3 (configuration not stated) | -111 | . | 43* | 33 | 50 | .
Cc1cc(/C=C2\SC(=S)NC2=O)c(C)n1-c1cccc(O)c1 | -41 | . | -79 | -66 | 53* | -3
Cc1ccc2nc(SCC(=O)Nc3ccc(F)cc3F)nc(=O)n2c1 | . | . | 1 | . | . | .
N#CC1(C#N)C(C(N)=O)C1c1ccccc1 (configuration not stated) | -31 | -1 | 0 | -14 | 5 | 2
CC(=O)c1cc(C#N)c(SCc2ccccc2)nc1C | -10 | -8 | 3 | -9 | -6 | -6
N#Cc1c(-c2cccnc2)cc(-c2ccccc2)nc1N | 1 | . | 1 | 5 | 16 | -4
